# Residue numbers refer to the chain shown, from its start.
# Key:
# Settings in all cases: stereoisomer not certain
# OR2T3 R298C = test system: T1, OR2T3 R298C
# T1 sequence (whole entry): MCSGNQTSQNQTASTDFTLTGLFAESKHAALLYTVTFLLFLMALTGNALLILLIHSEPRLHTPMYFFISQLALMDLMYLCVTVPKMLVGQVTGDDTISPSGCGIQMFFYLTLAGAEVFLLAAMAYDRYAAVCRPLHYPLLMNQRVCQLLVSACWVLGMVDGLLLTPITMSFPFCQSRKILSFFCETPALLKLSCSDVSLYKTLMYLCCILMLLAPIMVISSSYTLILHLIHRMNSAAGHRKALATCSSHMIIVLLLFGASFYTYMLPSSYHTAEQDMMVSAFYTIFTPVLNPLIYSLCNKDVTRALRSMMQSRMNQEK
# How it was run: (§1)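 Transient luciferase assays in mammalian cell lines were common, though methods varied by source. The values come from published papers and their supplementary material, with extra details from the original authors when needed. Responsive refers to a measured signal the original authors judged statistically different from baseline, and non-responsive (inactive) to the remainder.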
# OR2T3 Y109H = test system: T2, OR2T3 Y109H
# T2 sequence (whole entry): T1 sequence (whole entry) with Y109H, C298R
# How it was run: as §1
# OR2T33 (Homo sapiens) = target: T3, OR2T33 (Homo sapiens) (UniProt Q8NG76)
# T3 sequence (whole entry): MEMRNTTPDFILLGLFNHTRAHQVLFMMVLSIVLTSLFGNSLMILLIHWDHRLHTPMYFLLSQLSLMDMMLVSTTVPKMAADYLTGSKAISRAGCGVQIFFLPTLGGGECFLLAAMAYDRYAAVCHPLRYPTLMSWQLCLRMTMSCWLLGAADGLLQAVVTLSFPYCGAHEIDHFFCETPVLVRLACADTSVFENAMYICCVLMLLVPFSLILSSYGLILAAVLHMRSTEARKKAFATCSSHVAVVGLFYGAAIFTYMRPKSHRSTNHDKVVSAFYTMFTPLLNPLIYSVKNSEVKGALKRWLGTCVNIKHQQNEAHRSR
# How it was run: as §1
# OR2T34 (Homo sapiens) = target: T4, OR2T34 (Homo sapiens) (UniProt Q8NGX1)
# T4 sequence (whole entry): T1 sequence (whole entry) with Y109H, T202M, M204T, A214T, H239R, P267R, C298R
# How it was run: as §1
# OR2T35 (Homo sapiens) = target: T5, OR2T35 (Homo sapiens) (UniProt Q8NGX2)
# T5 sequence (whole entry): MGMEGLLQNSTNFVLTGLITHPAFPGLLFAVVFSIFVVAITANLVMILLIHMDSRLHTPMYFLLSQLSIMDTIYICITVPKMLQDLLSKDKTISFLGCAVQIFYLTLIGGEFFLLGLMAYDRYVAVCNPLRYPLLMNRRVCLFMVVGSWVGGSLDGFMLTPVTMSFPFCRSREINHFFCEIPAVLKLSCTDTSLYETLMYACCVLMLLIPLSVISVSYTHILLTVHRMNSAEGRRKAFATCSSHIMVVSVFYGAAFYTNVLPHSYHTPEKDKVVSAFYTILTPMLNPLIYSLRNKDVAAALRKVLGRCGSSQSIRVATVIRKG
# How it was run: as §1
# OR2T4 (Homo sapiens) = target: T6, OR2T4 (Homo sapiens) (UniProt Q8NH00)
# T6 sequence (whole entry): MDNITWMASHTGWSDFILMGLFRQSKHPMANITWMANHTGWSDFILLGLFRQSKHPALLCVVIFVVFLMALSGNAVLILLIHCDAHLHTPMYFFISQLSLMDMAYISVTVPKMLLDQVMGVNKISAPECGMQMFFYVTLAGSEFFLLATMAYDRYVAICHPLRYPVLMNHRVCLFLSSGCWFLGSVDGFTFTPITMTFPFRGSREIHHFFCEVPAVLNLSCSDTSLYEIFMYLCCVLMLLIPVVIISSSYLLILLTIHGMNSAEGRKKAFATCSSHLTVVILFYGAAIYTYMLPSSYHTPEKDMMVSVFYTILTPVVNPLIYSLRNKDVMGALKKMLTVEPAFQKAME
# How it was run: as §1
# OR2T5 (Homo sapiens) = target: T7, OR2T5 (Homo sapiens) (UniProt Q6IEZ7)
# T7 sequence (whole entry): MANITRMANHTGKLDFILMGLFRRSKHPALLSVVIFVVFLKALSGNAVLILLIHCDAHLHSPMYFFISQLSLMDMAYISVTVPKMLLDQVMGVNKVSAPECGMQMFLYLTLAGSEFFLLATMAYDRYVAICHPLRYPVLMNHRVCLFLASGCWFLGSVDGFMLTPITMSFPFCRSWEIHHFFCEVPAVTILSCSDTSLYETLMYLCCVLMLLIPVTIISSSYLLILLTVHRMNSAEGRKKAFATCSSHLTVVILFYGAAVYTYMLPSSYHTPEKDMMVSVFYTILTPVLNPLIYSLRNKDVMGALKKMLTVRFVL
# How it was run: as §1
# OR2T5 K13R K41M G45E = test system: T8, OR2T5 K13R K41M G45E
# T8 sequence (whole entry): T7 sequence (whole entry) with K13R, K41M, G45E
# How it was run: as §1
# OR2T5 K13R L134F = test system: T9, OR2T5 K13R L134F
# T9 sequence (whole entry): T7 sequence (whole entry) with K13R, L134F
# How it was run: as §1
# OR2T6 (Homo sapiens) = target: T10, OR2T6 (Homo sapiens) (UniProt Q8NHC8)
# T10 sequence (whole entry): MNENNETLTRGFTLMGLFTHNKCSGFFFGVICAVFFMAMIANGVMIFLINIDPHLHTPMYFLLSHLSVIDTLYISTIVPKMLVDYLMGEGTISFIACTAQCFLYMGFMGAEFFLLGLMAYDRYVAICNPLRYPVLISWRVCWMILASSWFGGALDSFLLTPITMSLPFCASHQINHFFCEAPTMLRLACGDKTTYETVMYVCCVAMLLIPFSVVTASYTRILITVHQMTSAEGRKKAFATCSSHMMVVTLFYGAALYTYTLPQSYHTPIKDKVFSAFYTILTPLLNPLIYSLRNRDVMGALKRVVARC
# How it was run: as §1
# OR2T6 C23G = test system: T11, OR2T6 C23G
# T11 sequence (whole entry): T10 sequence (whole entry) with C23G
# How it was run: as §1
# OR2T7 = test system: T12, OR2T7
# T12 sequence (whole entry): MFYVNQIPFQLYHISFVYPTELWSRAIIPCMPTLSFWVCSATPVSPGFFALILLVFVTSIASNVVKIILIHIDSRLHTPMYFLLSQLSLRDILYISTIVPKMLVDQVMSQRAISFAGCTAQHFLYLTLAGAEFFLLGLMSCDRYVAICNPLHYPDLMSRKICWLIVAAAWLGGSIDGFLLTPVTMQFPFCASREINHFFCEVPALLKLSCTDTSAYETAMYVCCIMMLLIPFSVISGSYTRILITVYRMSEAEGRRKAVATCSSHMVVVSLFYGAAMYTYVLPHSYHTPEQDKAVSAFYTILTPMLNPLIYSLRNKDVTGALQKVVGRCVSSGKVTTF
# How it was run: as §1
# OR2T8 (Homo sapiens) = target: T13, OR2T8 (Homo sapiens) (UniProt A6NH00)
# T13 sequence (whole entry): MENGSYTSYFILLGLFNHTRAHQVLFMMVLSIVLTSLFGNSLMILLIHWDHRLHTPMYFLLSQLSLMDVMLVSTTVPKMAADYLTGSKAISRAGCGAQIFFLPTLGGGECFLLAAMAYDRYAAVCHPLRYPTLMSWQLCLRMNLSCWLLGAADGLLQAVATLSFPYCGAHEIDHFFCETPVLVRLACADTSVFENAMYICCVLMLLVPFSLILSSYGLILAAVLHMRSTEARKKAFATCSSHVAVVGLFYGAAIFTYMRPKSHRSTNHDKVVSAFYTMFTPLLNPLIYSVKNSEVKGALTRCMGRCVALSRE
# How it was run: as §1
# OR2V1 (Homo sapiens) = target: T14, OR2V1 (Homo sapiens) (UniProt Q8NHB1)
# T14 sequence (whole entry): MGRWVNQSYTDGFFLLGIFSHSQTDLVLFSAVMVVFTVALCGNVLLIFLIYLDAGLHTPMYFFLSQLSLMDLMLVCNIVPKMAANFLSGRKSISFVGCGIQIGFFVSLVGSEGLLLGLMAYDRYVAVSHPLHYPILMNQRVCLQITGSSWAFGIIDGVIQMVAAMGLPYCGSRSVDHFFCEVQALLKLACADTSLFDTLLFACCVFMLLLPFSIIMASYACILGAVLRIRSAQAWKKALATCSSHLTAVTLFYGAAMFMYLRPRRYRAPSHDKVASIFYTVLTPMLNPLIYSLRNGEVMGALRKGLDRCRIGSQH
# How it was run: as §1
# OR2V2 (Homo sapiens) = target: T15, OR2V2 (Homo sapiens) (UniProt Q96R30)
# T15 sequence (whole entry): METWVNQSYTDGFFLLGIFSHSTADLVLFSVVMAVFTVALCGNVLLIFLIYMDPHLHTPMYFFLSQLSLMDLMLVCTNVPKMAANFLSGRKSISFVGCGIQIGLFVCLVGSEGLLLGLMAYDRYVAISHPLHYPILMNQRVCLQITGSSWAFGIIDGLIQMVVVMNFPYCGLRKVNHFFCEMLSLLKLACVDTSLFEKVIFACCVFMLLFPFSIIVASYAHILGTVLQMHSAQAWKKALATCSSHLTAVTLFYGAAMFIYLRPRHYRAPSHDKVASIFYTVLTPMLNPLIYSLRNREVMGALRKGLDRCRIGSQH
# How it was run: as §1
# OR2W1 (Homo sapiens) = target: T16, OR2W1 (Homo sapiens) (UniProt Q9Y3N9)
# T16 sequence (whole entry): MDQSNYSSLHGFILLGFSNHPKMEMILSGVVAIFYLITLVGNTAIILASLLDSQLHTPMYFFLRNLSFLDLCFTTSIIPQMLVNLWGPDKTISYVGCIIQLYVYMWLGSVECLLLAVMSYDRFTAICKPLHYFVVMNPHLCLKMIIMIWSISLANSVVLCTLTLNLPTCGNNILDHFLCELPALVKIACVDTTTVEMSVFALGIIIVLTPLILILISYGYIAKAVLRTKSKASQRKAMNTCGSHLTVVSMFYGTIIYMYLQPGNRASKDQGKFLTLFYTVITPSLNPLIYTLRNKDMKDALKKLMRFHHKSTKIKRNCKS
# How it was run: as §1
# OR2W1 G96V = test system: T17, OR2W1 G96V
# T17 sequence (whole entry): T16 sequence (whole entry) with G96V
# How it was run: as §1
# OR2W1 [1] = test system: T18, OR2W1
# T18 sequence (whole entry): T16 sequence (whole entry) with D296N
# How it was run: as §1
# OR2W1 [2] = test system: T19, OR2W1; remark: listed apart in the source
# T19 sequence (whole entry): T16 sequence (whole entry) with M81V
# How it was run: as §1
# 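Further: active if original authors judged signal statistically different from baseline.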
smiles,measurement,setting,value
CC1=C(O)C(=O)OC1C (stereo unspecified),odorant receptor agonist call,OR2T3 R298C,inactive
same,odorant receptor agonist call,OR2T3 Y109H,inactive
same,odorant receptor agonist call,OR2T33 (Homo sapiens),inactive
same,odorant receptor agonist call,OR2T34 (Homo sapiens),inactive
same,odorant receptor agonist call,OR2T35 (Homo sapiens),inactive
same,odorant receptor agonist call,OR2T4 (Homo sapiens),inactive
same,odorant receptor agonist call,OR2T5 (Homo sapiens),inactive
same,odorant receptor agonist call,OR2T5 K13R K41M G45E,inactive
same,odorant receptor agonist call,OR2T5 K13R L134F,inactive
same,odorant receptor agonist call,OR2T6 (Homo sapiens),inactive
same,odorant receptor agonist call,OR2T6 C23G,inactive
same,odorant receptor agonist call,OR2T7,inactive
same,odorant receptor agonist call,OR2T8 (Homo sapiens),inactive
same,odorant receptor agonist call,OR2V1 (Homo sapiens),inactive
same,odorant receptor agonist call,OR2V2 (Homo sapiens),inactive
same,odorant receptor agonist call,OR2W1 (Homo sapiens),inactive
same,odorant receptor agonist call,OR2W1 G96V,inactive
COC1CC2CC1C1CC(C=O)CC21 (stereo unspecified),odorant receptor agonist call,OR2T34 (Homo sapiens),inactive
CC(C)=CCCC(C)CC=O (stereo unspecified),odorant receptor agonist call,OR2T34 (Homo sapiens),inactive
CC(CC=O)c1ccc(C(C)(C)C)cc1 (stereo unspecified),odorant receptor agonist call,OR2T34 (Homo sapiens),inactive
C=CC(C)(CCC=C(C)C)OC(C)=O (stereo unspecified),odorant receptor agonist call,OR2T34 (Homo sapiens),inactive
CCCC(S)CCOC(C)=O (stereo unspecified),odorant receptor agonist call,OR2T3 R298C,inactive
same,odorant receptor agonist call,OR2T3 Y109H,inactive
same,odorant receptor agonist call,OR2T33 (Homo sapiens),inactive
same,odorant receptor agonist call,OR2T34 (Homo sapiens),inactive
same,odorant receptor agonist call,OR2T35 (Homo sapiens),inactive
same,odorant receptor agonist call,OR2T4 (Homo sapiens),inactive
same,odorant receptor agonist call,OR2T5 (Homo sapiens),inactive
same,odorant receptor agonist call,OR2T5 K13R K41M G45E,inactive
same,odorant receptor agonist call,OR2T5 K13R L134F,inactive
same,odorant receptor agonist call,OR2T6 (Homo sapiens),inactive
same,odorant receptor agonist call,OR2T6 C23G,inactive
same,odorant receptor agonist call,OR2T7,inactive
same,odorant receptor agonist call,OR2T8 (Homo sapiens),inactive
same,odorant receptor agonist call,OR2V1 (Homo sapiens),inactive
same,odorant receptor agonist call,OR2V2 (Homo sapiens),inactive
same,odorant receptor agonist call,OR2W1 (Homo sapiens),active
same,odorant receptor agonist call,OR2W1 G96V,active
same,odorant receptor agonist call,OR2W1 [1],active
same,odorant receptor agonist call,OR2W1 [2],active
CC1CC(C)(c2ccccc2)CO1 (stereo unspecified),odorant receptor agonist call,OR2T34 (Homo sapiens),inactive

# From the M2OR odorant receptor database
